Results from ChEMBL document CHEMBL3616436, “Synthesis, cytotoxicity and antimicrobial activity of thiourea derivatives incorporating 3-(trifluoromethyl)phenyl moiety” (Eur J Med Chem, 2015).
Converted amounts (≈) assume the structure as drawn. The source made the active and inactive calls. The rule behind the calls is not given here.

Legend:
Staphylococcus aureus [1] = test: Antimicrobial activity against Staphylococcus aureus ATCC 6538 at 400 ug after 18 hrs by disc-diffusion method; assay type: functional; settings: ATCC 6538, 18 h, read-out: IZ
How it was run: (§1)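 Disc diffusion on Mueller-Hinton II agar per CLSI; 9 mm paper discs loaded with 400 µg compound from DMSO solution, dried, placed on agar; growth inhibition zone diameter read after 18 h at 35°C.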

Micrococcus luteus [2] = test: Antimicrobial activity against Micrococcus luteus ATCC 10240 at 400 ug after 18 hrs by disc-diffusion method; assay type: functional; settings: ATCC 10240, 18 h, read-out: IZ; how it was run: as §1
Staphylococcus aureus [3] = test: Antimicrobial activity against Staphylococcus aureus ATCC 25923 at 400 ug after 18 hrs by disc-diffusion method; assay type: functional; settings: ATCC 25923, 18 h, read-out: IZ; how it was run: as §1
Proteus vulgaris = test: Antimicrobial activity against Proteus vulgaris NCTC 4635 at 400 ug after 18 hrs by disc-diffusion method; assay type: functional; how it was run: as §1
[4] = system: Human immunodeficiency virus 1; test: Antiviral activity against HIV1 3B infected in human MT4 cells assessed as protection against virus-induced cytopathogenicity by MTT assay; assay type: functional, organism-based; settings: Human immunodeficiency virus 1, 3B
Yellow fever virus = test: Antiviral activity against Yellow fever virus 17D infected in BHK cells assessed as protection against virus-induced cytopathogenicity after 3 to 4 days by MTT assay; assay type: functional, cell-based
[5] = system: Staphylococcus epidermidis; test: Antimicrobial activity against Staphylococcus epidermidis ATCC 35984 at 400 ug after 18 hrs by disc-diffusion method; assay type: functional; settings: ATCC 35984, 18 h, read-out: IZ; how it was run: as §1
Enterococcus hirae = test: Antimicrobial activity against Enterococcus hirae ATCC 10541 at 400 ug after 18 hrs by disc-diffusion method; assay type: functional; how it was run: as §1
Coxsackievirus B5 = test: Antiviral activity against Human coxsackievirus B5 ATCC VR-29 infected in African green monkey Vero 76 cells assessed as reduction of virus-plaque formation after 3 days by crystal violet staining; assay type: functional, organism-based; settings: Enterovirus B, ATCC VR-29, Vero, 72 h
How it was run: (§2)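 Plaque reduction: Vero-76 at 2x10^5 cells/well grown to confluent monolayers, infected 2 h at 50–100 PFU/well; after removing unadsorbed virus, overlay of D-MEM, 1% inactivated FBS, 0.75% methylcellulose with or without serial compound dilutions; 3 days at 37°C, fixed and stained with crystal violet in 50% ethanol, plaques counted; EC50 by linear regression.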

Human alphaherpesvirus 1 = test: Antiviral activity against Human herpesvirus 1 KOS ATCC VR-1493 infected in African green monkey Vero 76 cells assessed as reduction of virus-plaque formation after 3 days by crystal violet staining; assay type: functional, organism-based; settings: Human alphaherpesvirus 1, KOS ATCC VR1493, Vero, 72 h; how it was run: as §2
Poliovirus 1 = test: Antiviral activity against Poliovirus type 1 ATCC VR-1562 infected in African green monkey Vero 76 cells assessed as reduction of virus-plaque formation after 2 days by crystal violet staining; assay type: functional, organism-based; settings: Enterovirus C, ATCC VR-1562, Vero, 48 h
Bacillus subtilis = test: Antimicrobial activity against Bacillus subtilis ATCC 6633 at 400 ug after 18 hrs by disc-diffusion method; assay type: functional; settings: ATCC 6633, 18 h, read-out: IZ; how it was run: as §1
Vaccinia virus = test: Antiviral activity against Human Vaccinia virus ATCC VR-1549 infected in African green monkey Vero 76 cells assessed as reduction of virus-plaque formation after 3 days by crystal violet staining; assay type: functional, organism-based; settings: Orthopoxvirus vaccinia, ATCC VR-1549, Vero, 72 h
Micrococcus luteus [6] = test: Antimicrobial activity against Micrococcus luteus ATCC 9341 at 400 ug after 18 hrs by disc-diffusion method; assay type: functional; settings: ATCC 9341, 18 h, read-out: IZ; how it was run: as §1
Staphylococcus aureus [7] = test: Antimicrobial activity against Staphylococcus aureus NCTC 4163 at 400 ug after 18 hrs by disc-diffusion method; assay type: functional; settings: NCTC 4163, 18 h, read-out: IZ; how it was run: as §1
[8] = system: Mycobacterium tuberculosis; test: Antimycobacterial activity against drug-sensitive Mycobacterium tuberculosis Spec. 192; assay type: functional
How it was run: (§3)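 Classical test-tube successive-dilution method in Youmans' modification of Proskauer and Beck liquid medium with 10% bovine serum. Inoculum came from 14-day cultures. DMSO stock was 10 mg/mL, diluted geometrically in medium. Tubes were incubated at 37 °C. Concentrations tested were 3.1, 6.2, 12.5, 25, 50 and 100 µg/ml. MIC is the minimum concentration inhibiting growth relative to compound-free tubes.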

[9] = Cytotoxicity against BHK cells assessed as cell viability after 48 to 96 hrs by MTT assay; assay type: cell-based, Mesocricetus auratus; settings: hamster
Enterococcus faecalis = test: Antimicrobial activity against Enterococcus faecalis ATCC 29212 at 400 ug after 18 hrs by disc-diffusion method; assay type: functional; how it was run: as §1
[10] = system: Mycobacterium tuberculosis; test: Antimycobacterial activity against Mycobacterium tuberculosis H37Rv ATCC 25618; assay type: functional; how it was run: as §3
Staphylococcus aureus [11] = test: Antimicrobial activity against Staphylococcus aureus ATCC 29213 after 18 hrs by twofold serial microdilution method; assay type: functional; settings: ATCC 29213, 18 h
Staphylococcus aureus [12] = test: Antimicrobial activity against Staphylococcus aureus ATCC 29213 at 400 ug after 18 hrs by disc-diffusion method; assay type: functional; settings: ATCC 29213, 18 h, read-out: IZ; how it was run: as §1
[13] = system: Staphylococcus epidermidis; test: Antimicrobial activity against Staphylococcus epidermidis ATCC 12228 after 18 hrs by twofold serial microdilution method; assay type: functional; settings: ATCC 12228, 18 h
Staphylococcus aureus [14] = test: Antimicrobial activity against Staphylococcus aureus NCTC 4163 after 18 hrs by twofold serial microdilution method; assay type: functional; settings: NCTC 4163, 18 h
[15] = Cytotoxicity against African green monkey Vero 76 cells assessed as cell viability after 48 to 96 hrs by crystal violet staining; assay type: cell-based; settings: chlorocebus sabaeus
Staphylococcus aureus [16] = test: Antimicrobial activity against Staphylococcus aureus ATCC 25923 after 18 hrs by twofold serial microdilution method; assay type: functional; settings: ATCC 25923, 18 h
Staphylococcus aureus [17] = test: Antimicrobial activity against Staphylococcus aureus ATCC 6538 after 18 hrs by twofold serial microdilution method; assay type: functional; settings: ATCC 6538, 18 h
[18] = system: Mammalian orthoreovirus 1; test: Antiviral activity against Reovirus type-1 ATCC VR-214 infected in BHK cells assessed as protection against virus-induced cytopathogenicity after 3 to 4 days by MTT assay; assay type: functional, cell-based; settings: Mammalian orthoreovirus 1, ATCC VR-214, BHK
How it was run: (§4)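 Cells seeded in 96-well plates (BHK 5x10^4, MDBK 3x10^4 cells/well), grown overnight to confluence, infected at m.o.i. 0.01 (BHK for Reo-1, MDBK for BVDV); serial compound dilutions in maintenance medium with 0.5% inactivated FBS added after 1 h; viability by MTT after 3–4 days at 37°C; EC50 for 50% protection by linear regression.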

Bacillus cereus = test: Antimicrobial activity against Bacillus cereus ATCC 11778 at 400 ug after 18 hrs by disc-diffusion method; assay type: functional; settings: ATCC 11778, 18 h, read-out: IZ; how it was run: as §1
[19] = Antiviral activity against Bovine viral diarrhea virus 1-NADL ATCC VR-534 infected in MDBK cells assessed as protection against virus-induced cytopathogenicity after 3 to 4 days by MTT assay; assay type: functional, cell-based; settings: Bovine viral diarrhea virus isolates and strains, ATCC VR-534, MDBK; how it was run: as §4
[20] = Cytotoxicity against bovine MDBK cells assessed as cell viability after 48 to 96 hrs by MTT assay; assay type: cell-based, Bos taurus; settings: cattle
[21] = system: Vesicular stomatitis virus; test: Antiviral activity against Vesicular stomatitis virus ATCC VR 1540 infected in African green monkey Vero 76 cells assessed as reduction of virus-plaque formation after 2 days by crystal violet staining; assay type: functional, organism-based; settings: ATCC VR 1540, Vero, 48 h
[22] = Cytotoxicity against human MT4 cells; assay type: cell-based
[23] = system: Staphylococcus epidermidis; test: Antimicrobial activity against Staphylococcus epidermidis ATCC 35984 after 18 hrs by twofold serial microdilution method; assay type: functional; settings: ATCC 35984, 18 h
[24] = system: Staphylococcus epidermidis; test: Antimicrobial activity against Staphylococcus epidermidis ATCC 12228 at 400 ug after 18 hrs by disc-diffusion method; assay type: functional; settings: ATCC 12228, 18 h, read-out: IZ; how it was run: as §1

Compound | zone of inhibition at 400 µg/disc (Staphylococcus aureus [1]) | zone of inhibition at 400 µg/disc (Micrococcus luteus [2]) | zone of inhibition at 400 µg/disc (Staphylococcus aureus [3]) | inhibition zone (IZ) (Proteus vulgaris) | EC50 [4] | EC50 (Yellow fever virus) | zone of inhibition at 400 µg/disc [5] | EC50 (Coxsackievirus B5) | EC50 (Human alphaherpesvirus 1) | EC50 (Poliovirus 1) | zone of inhibition at 400 µg/disc (Bacillus subtilis) | EC50 (Vaccinia virus) | zone of inhibition at 400 µg/disc (Micrococcus luteus [6]) | zone of inhibition at 400 µg/disc (Staphylococcus aureus [7]) | MIC [8] | CC50 [9] | inhibition zone (IZ) (Enterococcus faecalis) | MIC [10] | MIC (Staphylococcus aureus [11]) | zone of inhibition at 400 µg/disc (Staphylococcus aureus [12]) | also measured
CCNC(=S)Nc1cccc(C(F)(F)F)c1 | 14 mm | 13 mm | 15 mm | inactive | > 100 µM | > 100 µM | 13 mm | > 100 µM | > 100 µM | > 100 µM | 15 mm | > 100 µM | 13 mm | 14 mm | > 100 µg/mL | > 100 µM | inactive | > 100 µg/mL | 256 µg/mL (≈ 1030 µM) | 19 mm | zone of inhibition at 400 µg/disc (Enterococcus hirae; ATCC 10541, 18 h, read-out: IZ): 13 mm; MIC [13]: 256 µg/mL (≈ 1030 µM); MIC (Staphylococcus aureus [14]): 256 µg/mL (≈ 1030 µM); CC50 [15]: > 100 µM; MIC (Staphylococcus aureus [16]): 128 µg/mL (≈ 516 µM); MIC (Staphylococcus aureus [17]): 256 µg/mL (≈ 1030 µM); EC50 [18]: > 100 µM; zone of inhibition at 400 µg/disc (Bacillus cereus): 15 mm; EC50 [19]: > 100 µM; CC50 [20]: > 100 µM; EC50 [21]: > 100 µM; CC50 [22]: > 100 µM; MIC [23]: 512 µg/mL (≈ 2060 µM); zone of inhibition at 400 µg/disc [24]: 14 mm
C=C(C)CNC(=S)Nc1cccc(C(F)(F)F)c1 | 18 mm | 16 mm | 18 mm | inactive | > 43 µM | > 100 µM | 13 mm | > 100 µM | > 100 µM | > 100 µM | 16 mm | > 100 µM | 20 mm | 20 mm | 100 µg/mL (≈ 365 µM) | > 100 µM | inactive | > 100 µg/mL | 64 µg/mL (≈ 233 µM) | 17 mm | inhibition zone (IZ) (Enterococcus hirae): inactive; MIC [13]: 64 µg/mL (≈ 233 µM); MIC (Staphylococcus aureus [14]): 64 µg/mL (≈ 233 µM); CC50 [15]: > 100 µM; MIC (Staphylococcus aureus [16]): 64 µg/mL (≈ 233 µM); MIC (Staphylococcus aureus [17]): 64 µg/mL (≈ 233 µM); EC50 [18]: > 100 µM; zone of inhibition at 400 µg/disc (Bacillus cereus): 16 mm; EC50 [19]: > 100 µM; CC50 [20]: > 100 µM; EC50 [21]: > 100 µM; CC50 [22]: 43 µM; MIC [23]: 64 µg/mL (≈ 233 µM); zone of inhibition at 400 µg/disc [24]: 17 mm
